This note sets out measurements from ChEMBL document CHEMBL1144013, “Indol-3-yl-tetramethylcyclopropyl ketones: effects of indole ring substitution on CB2 cannabinoid receptor activity” (J Med Chem, 2008).

The structures appear in SMILES notation. Calls of active or inactive are those of the source. The calls are words filed in the database; no cut-off is given here.

For test [1], the target named is T1, Cannabinoid receptor 2 (Homo sapiens, UniProt P34972). In words: Displacement of [3H]CP-55940 from human recombinant CB2 receptor expressed in HEK cells. The test is classed as cell-based, HEK293. The note with it: read-out: Ki. Background: Loss of bound radioactivity is the signal in a displacement assay; it reports binding, not function.
T1 sequence (P34972 whole entry): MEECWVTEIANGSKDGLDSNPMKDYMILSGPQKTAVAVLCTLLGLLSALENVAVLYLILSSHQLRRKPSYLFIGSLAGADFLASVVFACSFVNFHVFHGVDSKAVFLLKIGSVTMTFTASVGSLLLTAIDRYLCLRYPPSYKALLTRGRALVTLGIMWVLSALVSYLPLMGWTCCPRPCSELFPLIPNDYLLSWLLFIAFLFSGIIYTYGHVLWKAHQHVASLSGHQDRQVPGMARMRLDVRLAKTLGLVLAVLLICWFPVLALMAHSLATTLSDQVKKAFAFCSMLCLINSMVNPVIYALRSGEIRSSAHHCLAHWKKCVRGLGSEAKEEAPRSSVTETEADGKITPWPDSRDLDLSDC
Test [2] concerns the target Cannabinoid receptor 1 (Homo sapiens, UniProt P21554). In words: Displacement of [3H]CP-55940 from human recombinant CB1 receptor expressed in HEK cells. It counts as cell-based, HEK293.
The species named for test [3] is Homo sapiens. In words: Selectivity for human recombinant CB2 receptor over human recombinant CB1 receptor. The procedure, abridged:
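Ki ratio from [3H]CP-55940 (0.5 nM) competition binding: human CB1 membranes from stably expressing […] cells versus human CB2 membranes from stably expressing HEK cells. Tris-HCl pH 7.4 buffer with EDTA, MgCl2, BSA; 90 min at 30 °C; filtration counting; nonspecific with 10 µM unlabeled ligand; ≥3 experiments in duplicate.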

Test [4] deals with T1, Cannabinoid receptor 2. In words: Agonist activity at human recombinant CB2 receptor expressed in HEK cells assessed as calcium mobilization by FLIPR. The test is classed as functional, cell-based, HEK293. The essentials:
(§1)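 HEK cells stably coexpressing human CB2 and chimeric Gαq/o5 protein, seeded 75,000/well one day before; no-wash calcium dye.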
In general terms: Calcium assays in cells follow changes in intracellular calcium, usually with a dye or a luminescent sensor.

Test [5] addresses T1, Cannabinoid receptor 2. As to the kind of experiment: Agonist activity at human recombinant CB2 receptor expressed in HEK cells assessed as calcium mobilization by FLIPR relative to CP-55940. The test is classed as functional, cell-based. As to conditions: HEK293. The essentials:
as §1

The species entered for test [6] is Rattus norvegicus. In words: Antiinflammatory activity against rat CFA-induced chronic inflammatory thermal hyperalgesia model assessed as effect on paw withdrawal latency. It counts as functional, organism-based. The essentials:
(§2)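 Rats given 150 µL of 50% CFA in PBS into right hind plantar paw; thermal hyperalgesia tested 48 h later. Compound in 5% DMSO/95% PEG; PWL read 30 min post dose in ipsilateral and contralateral paws, 3 trials ~5 min apart, mean of two shortest latencies. n = 6 per dose; compared against vehicle. Antagonist pretreatment group included.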

For test [7], the species on record is Rattus norvegicus. As to the kind of experiment: Antiinflammatory activity against CB2 receptor antagonist SR-144528-pretreated rat CFA-induced chronic inflammatory thermal hyperalgesia model assessed as effect on paw withdrawal latency. The test is classed as functional, organism-based. The procedure, abridged: as §2
For test [8], the species on record is Rattus norvegicus. As to the kind of experiment: Antiinflammatory activity against CB1 receptor antagonist SR-141716A-pretreated rat CFA-induced chronic inflammatory thermal hyperalgesia model assessed as effect on paw withdrawal latency. It counts as functional, organism-based. The essentials: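 Rats received 150 µL of 50% CFA in PBS into the right hind plantar paw. Thermal hyperalgesia was tested 48 h later after antagonist pretreatment, dosing in 5% DMSO/95% PEG vehicle, n = 6 per dose. Paw withdrawal latency was measured 30 min post-dose in the ipsilateral and contralateral paws, with 3 trials about 5 min apart. The value is the mean of the two shortest latencies, compared with vehicle.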

Chain of Cannabinoid receptor 1 (P21554 whole entry): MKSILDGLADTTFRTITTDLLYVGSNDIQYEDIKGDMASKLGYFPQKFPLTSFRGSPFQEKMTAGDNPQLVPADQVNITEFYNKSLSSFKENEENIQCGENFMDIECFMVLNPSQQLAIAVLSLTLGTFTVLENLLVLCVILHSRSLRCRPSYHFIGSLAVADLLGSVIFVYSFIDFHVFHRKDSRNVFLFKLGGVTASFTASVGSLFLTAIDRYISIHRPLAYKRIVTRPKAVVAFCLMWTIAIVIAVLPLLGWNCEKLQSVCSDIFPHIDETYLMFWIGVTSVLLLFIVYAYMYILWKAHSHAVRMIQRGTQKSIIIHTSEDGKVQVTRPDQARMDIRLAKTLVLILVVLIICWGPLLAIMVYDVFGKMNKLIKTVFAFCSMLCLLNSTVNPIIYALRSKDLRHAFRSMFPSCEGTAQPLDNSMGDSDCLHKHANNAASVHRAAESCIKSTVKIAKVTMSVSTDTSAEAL

Turning to `COc1ccc2c(c1)c(C(=O)C1C(C)(C)C1(C)C)cn2CC1CCOCC1`, the Ki – broadly, a dissociation constant, usually derived from enzyme kinetics or from competition with a known ligand – was 4.6 nM in test [1] and 282 nM in test [2] (read-out: Ki). Also, the Ratio Ki in test [3] was 61. In addition, the EC50 (as a rule, the concentration giving half of the maximal effect) in test [4] was found to be 61 nM. Moreover, the Activity in test [5] turned out to be 35%.
For the compound `CC1(C)C(C(=O)c2cn(CC3CCOCC3)c3ccc(Br)cc23)C1(C)C`, the Ki was 6.6 nM in test [1] and 1930 nM in test [2] (read-out: Ki). Moreover, in test [3], the Ratio Ki was 292. The 50% effective concentration (EC50) in test [4] is 280 nM. Besides, the Activity in test [5] turned out to be 54%.
The corresponding values for `CC1(C)C(C(=O)c2cn(CCN3CCOCC3)c3cc(O)ccc23)C1(C)C` are 109 nM, over 10000 nM, over 92, 186 nM and 62%.
`CC1(C)C(C(=O)c2cn(CCN3CCOCC3)c3ccccc23)C1(C)C`: in test [1], the Ki stood at 4.4 nM. Moreover, in test [4], the EC50 worked out at 14 nM. In test [5], the Activity turned out to be 71%. For the same compound, the result in test [6] was Active.
For the compound `CC1(C)C(C(=O)c2cn(CC3CCOCC3)c3cc(O)ccc23)C1(C)C`, the Ki is 8.5 nM in test [1], over 3000 nM in test [2] (read-out: Ki) and over 3020 nM in test [2] (read-out: Log Ki (converted)). Further, the Ratio Ki in test [3] was over 353. In test [4], the EC50 turned out to be 15 nM. In test [5], the Activity is 107%.
With `CC1(C)C(C(=O)c2cn(CC3CCOCC3)c3ccc(Cl)cc23)C1(C)C`, the Ki is 3 nM in test [1] and 512 nM in test [2] (read-out: Ki). The Ratio Ki in test [3] was 171. Also, in test [4], the EC50 turned out to be 92 nM. Moreover, in test [5], the Activity turned out to be 69%.
In the case of `CC1(C)C(C(=O)c2cn(CC3CCOCC3)c3ccc(N)cc23)C1(C)C`, the Ki in test [1] is 9.3 nM; in test [2] (hek293, read-out: Ki) it was over 1000 nM; in test [2] (read-out: Log Ki (converted)), over 1000 nM. Further, the Ratio Ki in test [3] worked out at 108. Also, in test [4], the EC50 worked out at 10 nM. Further, the Activity in test [5] is 80%.
`CC1(C)C(C(=O)c2cn(CC3CCOCC3)c3cccc(OCc4ccccc4)c23)C1(C)C`: the Ki in test [1] is 9.3 nM; in test [2] (read-out: Ki), over 10000 nM. The Ratio Ki in test [3] was over 1080. Besides, in test [4], the EC50 was found to be 383 nM. In addition, the Activity in test [5] is 45%.
The corresponding values for `CC1(C)C(C(=O)c2cn(CC3CCOCC3)c3c(F)c(F)c(F)c(F)c23)C1(C)C` are 5 nM, 66 nM, 13, 37 nM and 88%.
Taken in the same sequence, the figures for `CC1(C)C(C(=O)c2cn(CC3CCOCC3)c3ccc(CO)cc23)C1(C)C` were 113 nM, over 10000 nM, over 88, 73 nM and 53%.
As for `CC1(C)C(C(=O)c2cn(CC3CCOCC3)c3ccc(F)cc23)C1(C)C`, the Ki worked out at 1.6 nM in test [1] and 1210 nM in test [2] (read-out: Ki). Further, in test [3], the Ratio Ki amounted to 756. In test [4], the EC50 is 22 nM. The Activity in test [5] was 88%.
The corresponding values for `COc1cccc2c1c(C(=O)C1C(C)(C)C1(C)C)cn2CC1CCOCC1` are 3.3 nM, 1090 nM, 330, 81 nM and 37%.
For `CC1(C)C(C(=O)c2cn(CC3CCOCC3)c3cc(-c4ccccc4)ccc23)C1(C)C`, the Ki in test [1] amounted to 0.41 nM; in test [2] (read-out: Ki), 228 nM. Besides, the Ratio Ki in test [3] came out at 556. The EC50 in test [4] was over 10000 nM. In addition, the outcome in test [6] was inactive.
On to `Cc1ccc(Cn2nc(C(=O)NC3C(C)(C)C4CC[C@@]3(C)C4)cc2-c2ccc(Cl)c(C)c2)cc1` (stereo partly drawn), for which the result in test [7] was inactive.
`Cc1c(C(=O)NN2CCCCC2)nn(-c2ccc(Cl)cc2Cl)c1-c1ccc(Cl)cc1`: the outcome in test [8] was Active.
With `CC1(C)C(C(=O)c2cn(CCN3CCOCC3)c3cccc(N)c23)C1(C)C`, the Ki in test [1] was 32 nM; in test [2] (read-out: Ki), over 3500 nM; in test [2] (read-out: Log Ki (converted)), over 3470 nM. For the same compound, in test [3], the Ratio Ki was over 109. In test [4], the 50% effective concentration (EC50) was 50 nM. In addition, the Activity in test [5] came out at 41%.
Turning to `CC1(C)C(C(=O)c2cn(CC3CCOCC3)c3cccc(O)c23)C1(C)C`, the inhibition constant Ki in test [1] came to 3.9 nM. In addition, in test [4], the EC50 was 64 nM. Also, the Activity in test [5] is 94%; in test [6] it was “Dose-dependent effect”.
